Data set [1] can be described thus: Cytotoxicity against mouse NIH/3T3 cells at antibacterial MIC (Escherichia coli ATCC 25922) assessed as reduction in cell index incubated for 60 hrs. Format: cell-based. The settings on record: nih3t3, 60 h.
A further data set concerns Escherichia coli. Briefly: Antibacterial activity against Escherichia coli ATCC 25922 assessed as inhibition of visible bacterial growth incubated at 37 degC for 24 hrs by CLSI protocol based method. Format: functional. The settings on record: ATCC 25922, 24 h. The procedure, abridged:
(§1)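 Broth microdilution per CLSI 2012. Strains grown at 37 °C in Mueller-Hinton broth to log phase (1 × 10^8 CFU/mL). Peptide 2-fold serial dilutions, 6.25–800 μg/mL, in Mueller-Hinton broth; final inoculum 5 × 10^5 CFU/mL per well. Aerobic incubation 24 h at 37 °C. MIC is the lowest concentration with no visible growth (A600 < 0.05). Meropenem control for Gram-negatives, oxacillin for S. aureus. Triplicate, two independent experiments.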

For the next data set, the system named is Staphylococcus aureus. Put plainly: Antibacterial activity against Staphylococcus aureus […] assessed as inhibition of visible bacterial growth incubated at 37 degC for 24 hrs by CLSI protocol based method. Format: functional. The essentials:
as §1

A further data set has as its system Klebsiella pneumoniae. Briefly: Antibacterial activity against Klebsiella pneumoniae ATCC 700603 assessed as inhibition of visible bacterial growth incubated at 37 degC for 24 hrs by CLSI protocol based method. Format: functional. The settings on record: ATCC 700603, 24 h. The procedure, abridged:
as §1

A further data set deals with Salmonella enterica. Put plainly: Antibacterial activity against Salmonella choleraesuis ATCC 14028 assessed as inhibition of visible bacterial growth incubated at 37 degC for 24 hrs by CLSI protocol based method. The class given is functional. The settings on record: ATCC 14028, 24 h. The procedure, abridged:
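Strain grown at 37 °C in Mueller-Hinton broth to log phase (1 × 10^8 CFU/mL). Broth microdilution per CLSI (2012) with 2-fold peptide dilutions in Mueller-Hinton broth, 6.25–800 μg/mL, final inoculum 5 × 10^5 CFU/mL. Incubated 24 h, 37 °C, aerobic. MIC is the lowest concentration giving absorbance below 0.05 at 600 nm. Meropenem control. Triplicate, two independent experiments.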

Data set [2] in a line: Toxicity in human RBC assessed as induction of hemolysis at antibacterial MIC (Escherichia coli ATCC 25922) incubated for 1 hr at 37 degC. Format: cell-based, Erythrocyte. Conditions: human red blood cells (RBC), read-out: Activity. The procedure, abridged:
(§2)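 Human RBCs collected in EDTA (1.8 mg/mL), washed three times, resuspended in 0.85% saline, mixed with an equal volume of peptide solution (100–800 μg/mL). 1 h at 37 °C, centrifuged at 10000g for 1 min, supernatant absorbance read at 550 nm. Saline and 0.1% (v/v) Triton X as 0 and 100% controls. % hemolysis = (A peptide − A saline)/(A Triton − A saline) × 100.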

Data set [3] in a line: Toxicity in human RBC assessed as induction of hemolysis at 800 ug/mL incubated for 1 hr at 37 degC. Format: cell-based, Erythrocyte. The settings on record: human red blood cells (RBC), read-out: Activity. The essentials: as §2

Structures are written as SMILES. Values after ≈ are worked out from the molar mass of the structure shown. Where a SMILES comes first, the peptide text is derived from it.

One may read the MIC as the lowest concentration found to suppress growth.

As to `CC[C@H](C)[C@H](NC(=O)[C@H](CCCCN)NC(=O)CNC(=O)[C@H](CCSC)NC(=O)[C@H](C)NC(=O)[C@H](Cc1cnc[nH]1)NC(=O)[C@H](C)NC(=O)[C@@H](NC(=O)[C@H](CC(C)C)NC(=O)[C@H](CCC(N)=O)NC(=O)[C@H](CCCCN)NC(=O)CNC(=O)[C@H](C)NC(=O)[C@H](CC(=O)O)NC(=O)[C@H](CCCCN)NC(=O)[C@@H](NC(=O)[C@@H](NC(=O)[C@H](CC(=O)O)NC(=O)[C@H](Cc1ccccc1)NC(=O)[C@@H](NC(=O)CN)C(C)C)[C@@H](C)CC)[C@@H](C)CC)C(C)C)C(=O)N[C@@H](C)C(=O)N[C@@H](CCC(=O)O)C(=O)N[C@@H](CCCCN)C(=O)N[C@H](C(N)=O)C(C)C` (H-GVFDIIKDAGKQLVAHAMGKIAEKV-NH2), the Activity entry in data set [1] was “Non-toxic”. The MIC in the data set on Escherichia coli was 300 µM (≈ 791 µg/mL); in the data set with Staphylococcus aureus, more than 300 µM; in the data set on Klebsiella pneumoniae it was more than 300 µM; in the data set with Salmonella enterica it was more than 300 µM. For the same molecule, the hemolysis at 1 h in data set [2] came to 1.98%. In addition, the hemolysis at 1 h, 800 ug/mL in data set [3] came out at 1.98%.

Take `CC[C@H](C)[C@H](NC(=O)[C@H](CCCCN)NC(=O)CNC(=O)[C@@H](NC(=O)[C@H](C)NC(=O)[C@H](Cc1cnc[nH]1)NC(=O)[C@H](C)NC(=O)[C@@H](NC(=O)[C@H](CC(C)C)NC(=O)[C@H](CCC(N)=O)NC(=O)[C@H](CCCCN)NC(=O)CNC(=O)[C@H](C)NC(=O)[C@H](CC(=O)O)NC(=O)[C@H](CCCCN)NC(=O)[C@@H](NC(=O)[C@@H](NC(=O)[C@H](CC(=O)O)NC(=O)[C@H](Cc1ccccc1)NC(=O)[C@@H](NC(=O)CN)C(C)C)[C@@H](C)CC)[C@@H](C)CC)C(C)C)[C@@H](C)O)C(=O)N[C@@H](C)C(=O)N[C@@H](CCC(=O)O)C(=O)N[C@@H](CCCCN)C(=O)N[C@H](C(N)=O)C(C)C` (H-GVFDIIKDAGKQLVAHATGKIAEKV-NH2): the Activity result in data set [1] is given as “Non-toxic”. Further, the MIC in the data set with Escherichia coli, in the data set with Staphylococcus aureus, in the data set with Klebsiella pneumoniae and in the data set on Salmonella enterica was more than 310 µM in each case. Besides, in data set [2], the hemolysis at 1 h is 0%. Moreover, in data set [3], the hemolysis at 1 h, 800 ug/mL was 0%.

In the case of `CC[C@H](C)[C@H](NC(=O)[C@H](CCCCN)NC(=O)CNC(=O)[C@H](CCSC)NC(=O)[C@H](C)NC(=O)[C@H](Cc1cnc[nH]1)NC(=O)[C@H](C)NC(=O)[C@@H](NC(=O)[C@H](CC(C)C)NC(=O)[C@H](CCC(N)=O)NC(=O)[C@H](CCCNC(=N)N)NC(=O)CNC(=O)[C@H](C)NC(=O)[C@H](CC(=O)O)NC(=O)[C@H](CCCCN)NC(=O)[C@@H](NC(=O)[C@@H](NC(=O)[C@H](CC(=O)O)NC(=O)[C@H](Cc1ccccc1)NC(=O)[C@@H](NC(=O)CN)C(C)C)[C@@H](C)CC)[C@@H](C)CC)C(C)C)C(=O)N[C@@H](C)C(=O)N[C@@H](CCC(=O)O)C(=O)N[C@@H](CCCCN)C(=O)N[C@H](C(N)=O)C(C)C` (H-GVFDIIKDAGRQLVAHAMGKIAEKV-NH2), the Activity entry in data set [1] is reported as “Non-toxic”. The MIC with Escherichia coli was 300 µM (≈ 800 µg/mL); in the data set on Staphylococcus aureus it was more than 300 µM; in the data set on Klebsiella pneumoniae, more than 300 µM; with Salmonella enterica, more than 300 µM. Besides, in data set [2], the hemolysis at 1 h is 4.05%. Moreover, the hemolysis at 1 h, 800 ug/mL in data set [3] amounted to 4.05%.

For the molecule `CC[C@H](C)[C@H](NC(=O)[C@H](CC(C)C)NC(=O)[C@H](CCC(N)=O)NC(=O)[C@H](CCCCN)NC(=O)CNC(=O)[C@H](C)NC(=O)CNC(=O)[C@H](CCCCN)NC(=O)[C@@H](NC(=O)[C@@H](NC(=O)[C@H](CC(=O)O)NC(=O)[C@H](Cc1ccccc1)NC(=O)[C@@H](NC(=O)CN)C(C)C)[C@@H](C)CC)[C@@H](C)CC)C(=O)N[C@@H](C)C(=O)N[C@@H](Cc1cnc[nH]1)C(=O)N[C@@H](C)C(=O)N[C@@H](CCSC)C(=O)N[C@@H](CCC(=O)O)C(=O)N[C@@H](CCCCN)C(=O)N[C@H](C(=O)N[C@@H](C)C(=O)N[C@@H](CCC(=O)O)C(=O)N[C@@H](CCCCN)C(=O)N[C@H](C(=O)NCC(=O)N[C@@H](CC(C)C)C(=O)N[C@@H](CC(N)=O)C(=O)N[C@@H](CCCCN)C(=O)N[C@@H](CC(=O)O)C(=O)NCC(=O)N[C@@H](CC(N)=O)C(=O)O)C(C)C)[C@@H](C)CC` (H-GVFDIIKGAGKQLIAHAMEKIAEKVGLNKDGN-OH), the Activity entry in data set [1] is recorded as “Non-toxic”. In addition, the MIC in the data set on Escherichia coli is 120 µM (≈ 404 µg/mL); in the data set with Staphylococcus aureus, more than 240 µM; in the data set on Klebsiella pneumoniae, more than 240 µM; in the data set on Salmonella enterica, more than 240 µM. For the same molecule, in data set [2], the hemolysis at 1 h is 0%. In data set [3], the hemolysis at 1 h, 800 ug/mL is 0.69%.

Consider `CC[C@H](C)[C@H](NC(=O)[C@H](CCCCN)NC(=O)CNC(=O)[C@H](CCSC)NC(=O)[C@H](C)NC(=O)[C@H](Cc1cnc[nH]1)NC(=O)[C@H](C)NC(=O)[C@@H](NC(=O)[C@H](CC(C)C)NC(=O)[C@H](CCC(N)=O)NC(=O)[C@H](CCCCN)NC(=O)CNC(=O)[C@H](C)NC(=O)CNC(=O)[C@H](CCCCN)NC(=O)[C@@H](NC(=O)[C@@H](NC(=O)[C@H](CC(=O)O)NC(=O)[C@H](Cc1ccccc1)NC(=O)[C@@H](NC(=O)CN)C(C)C)[C@@H](C)CC)[C@@H](C)CC)[C@@H](C)CC)C(=O)N[C@@H](C)C(=O)N[C@@H](CCC(=O)O)C(=O)N[C@@H](CCCCN)C(=O)N[C@H](C(N)=O)C(C)C` (H-GVFDIIKGAGKQLIAHAMGKIAEKV-NH2), for which the Activity entry in data set [1] is listed as “Non-toxic”. Besides, the minimal inhibitory concentration (MIC) is 80 µM (≈ 208 µg/mL) in the data set with Escherichia coli, more than 310 µM in the data set on Staphylococcus aureus, 310 µM (≈ 804 µg/mL) in the data set with Klebsiella pneumoniae and 310 µM (≈ 804 µg/mL) with Salmonella enterica. Besides, in data set [2], the hemolysis at 1 h stood at 0.19%. Moreover, the hemolysis at 1 h, 800 ug/mL in data set [3] came out at 4.29%.

As to `CC[C@H](C)[C@H](NC(=O)[C@H](CCCCN)NC(=O)CNC(=O)[C@H](CCSC)NC(=O)[C@H](C)NC(=O)[C@H](CCCNC(=N)N)NC(=O)[C@H](C)NC(=O)[C@@H](NC(=O)[C@H](CC(C)C)NC(=O)[C@H](CCC(N)=O)NC(=O)[C@H](CCCCN)NC(=O)CNC(=O)[C@H](C)NC(=O)CNC(=O)[C@H](CCCCN)NC(=O)[C@@H](NC(=O)[C@@H](NC(=O)[C@H](CC(=O)O)NC(=O)[C@H](Cc1ccccc1)NC(=O)[C@@H](NC(=O)CN)C(C)C)[C@@H](C)CC)[C@@H](C)CC)[C@@H](C)CC)C(=O)N[C@@H](C)C(=O)N[C@@H](CCC(=O)O)C(=O)N[C@@H](CCCCN)C(=O)N[C@H](C(=O)NCC(=O)N[C@@H](CC(C)C)C(=O)N[C@@H](CC(N)=O)C(=O)N[C@@H](CCCCN)C(=O)N[C@@H](CC(=O)O)C(=O)NCC(=O)N[C@@H](CC(N)=O)C(=O)O)C(C)C` (H-GVFDIIKGAGKQLIARAMGKIAEKVGLNKDGN-OH), in data set [1], the Activity result was “Non-toxic”. For the same molecule, the MIC in the data set with Escherichia coli came out at 60 µM (≈ 199 µg/mL); in the data set on Staphylococcus aureus, 240 µM (≈ 795 µg/mL); in the data set with Klebsiella pneumoniae, 240 µM (≈ 795 µg/mL); in the data set on Salmonella enterica, 240 µM (≈ 795 µg/mL). Also, in data set [2], the hemolysis at 1 h came to 0%. Also, in data set [3], the hemolysis at 1 h, 800 ug/mL was 8.09%.
